# Records with an inconclusive call do not appear. Active and inactive are the calls of the source.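 How the source made its calls, unless noted: active means inhibition over a set limit, the all-compound mean plus 3 SD, in both replicate runs; inconclusive means over that limit in just one replicate run; inactive means at or under that limit in both runs.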
# Tests used:
# [1] = S. cerevisiae growth inhibition in permissive medium (OD615), pilot counter-assay for S. cerevisiae lifespan shortening project, permissive growth control (AID 705;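 active means growth inhibition above 25% in both replicates, a cutoff set 3 SD above the mean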); details: OD615, 24 h, at 10 µM, hits give high values
# In short: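 System: Engineered DeaD yeast | Buffer or medium: SC raffinose/galactose permissive medium | Doses: 10 µM single dose, 0.25% DMSO | Times: 24 h exposure, 30 °C | Measured by: OD615 turbidity read | Read-out: Yeast growth inhibition indicated by reduced 24 h OD615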
# [2] = S. cerevisiae growth inhibition in restrictive medium, OD615, pilot screen, restrictive growth control, yeast lifespan reduction project (AID 706;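 active means growth inhibition above a set limit, 3 SD over mean compound inhibition, in both replicates, cut at about 43% in these data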;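 further: modified DeaD lifespan yeast strain shifted to restrictive glucose medium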); details: OD615, 48 h, at 10 µM, hits give high values
# In short: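 Assay system: engineered S. cerevisiae DeaD strain; Buffer or medium: CSMM-D glucose medium; Dosing: 10 µM compound, 0.25% DMSO; Times: cell pre-growth 4 h, compound exposure 48 h, 30 °C; Detection: absorbance (optical density) measured at 615 nm.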
# [3] = doxorubicin toxicity protection in MRP-1 cells – H69AR cells, CellTiter-Glo, duplicate, MRP-1 activator project, pilot screen (AID 807;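 active means viability increase at or above a cutoff of the median across tested compounds plus 3 SD, cut at about 8.5% in these data, passing the limit was not always enough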;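 further: compound pretreatment 18-22 h then 72 h combined with doxorubicin; 0% = doxorubicin alone and 100% = vehicle without doxorubicin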); details: H69AR viability with doxorubicin, CellTiter-Glo luminescence; at 10 µM; hits give high values
# [4] = viability of HCT116 without oncogenic beta-catenin – human colon tumor cells, pilot screen (AID 823;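 active means cell viability at or below a set limit in both duplicate runs, the limit being the all-compound median minus 4 SD, cut at about 23% in these data, passing the limit was not always enough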;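 further: 0% = wells killed by 20 µM Hyamine and 100% = untreated DMSO cell wells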); details: HCT116 beta-catenin knockout viability, CellTiter-Glo, 60 h; at 10 µM; hits give low values
# [5] = viability of PTEN-null HCT116 cells – cell-based, HCT116 clonal line, CellTiter-Glo, pilot screen (AID 824;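 active means viability at or below 27.92% in each of two runs, the all-compound median minus 4 SD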;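 further: 0% = 20 µM Hyamine control and 100% = vehicle cell control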); details: HCT116 PTEN-deleted viability, 60 h, at 10 µM, hits give low values
# [6] = RAM pathway blockade in budding yeast – dse1pr::URA3 reporter, 5-FOA selection, pilot screen (AID 869);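 further: 0% = DMSO wells with no growth and 100% = 10 µM 1-NA-PP1 with full growth; RAM network block rescues cells from 5-FOA so hits raise OD615 growth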; details: S. cerevisiae dse1pr::URA3 5-FOA growth, OD615, 2 d; at 10 µM; hits give high values; strain carries analog-sensitive mutant Cbk1 kinase
# [7] = RAM signaling pathway blockade in yeast – S. cerevisiae, Pdr1DBD-CYC8 efflux-inhibited sensitized strain, primary screen (AID 1298;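 active means RAM network inhibition above 8.4% in each of two replicates, 3 SD over the compound average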;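 further: 0% = DMSO untreated cells without growth and 100% = 10 µM 1-NA-PP1 full growth; higher means more yeast growth rescued from 5-FOA killing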); details: S. cerevisiae cbk1-as DSE1-URA3 strain, 5-FOA growth OD615, 2 d; at 50 µM; hits give high values
SMILES,growth inhibition [1],growth inhibition [2],viability increase [3],viability [4],viability [5],inhibition [6],RAM network inhibition [7]
CCOC(=O)C1C(=O)N(C(=O)c2cncc(Br)c2)CC1c1ccccc1 (stereo unspecified),-0.835% (inactive),8.88% (inactive),-0.37% (inactive),101% (inactive),106% (inactive),0.985% (inactive),9.56% (inactive)
CC(=O)OC1c2c(ccc3ccc(=O)oc23)OC(C)(C)C1OC(=O)CC(C)C (stereo unspecified),-18.4% (inactive),-10% (inactive),1.31% (inactive),84.7% (inactive),80.8% (inactive),1.1% (inactive),10% (inactive)
Clc1ccc2nc3ccccn3c2c1,-6.63% (inactive),-5.02% (inactive),-4.02% (inactive),109% (inactive),106% (inactive),1.56% (inactive),2.48% (inactive)
CSc1nnc(Cn2c(=O)sc3ccccc32)n1-c1ccccc1C,-14.4% (inactive),-4% (inactive),-2.05% (inactive),97.2% (inactive),96.7% (inactive),1.73% (inactive),2.76% (inactive)
Cc1ccc2[nH]c(=O)c3cc(C(=O)N4CCN(C(=O)c5ccco5)CC4)sc3c2c1,5.33% (inactive),7.05% (inactive),-3.84% (inactive),99% (inactive),92.3% (inactive),1.16% (inactive),7.89% (inactive)
Cc1ccccc1-n1nc(C(=O)O)c(C)c(C#N)c1=O,-3.86% (inactive),-6.29% (inactive),-0.28% (inactive),97.8% (inactive),98.6% (inactive),2.41% (inactive),3.52% (inactive)
Cc1onc(-c2ccccc2Cl)c1C(=O)Nc1nnc(C(C)C)s1,1.52% (inactive),4.5% (inactive),-1.44% (inactive),93.4% (inactive),95.7% (inactive),-0.23% (inactive),4.37% (inactive)
Cc1nc(Sc2nnnn2-c2ccccc2)c(C#N)c(C)c1C,-13.8% (inactive),-9.12% (inactive),-2.52% (inactive),108% (inactive),97% (inactive),2.97% (inactive),9.98% (inactive)
CCOC(=O)c1cccc(NC(=O)CNC(=O)C2CCCCC2)c1,3.97% (inactive),2.92% (inactive),-0.32% (inactive),96.1% (inactive),99.2% (inactive),0.655% (inactive),-0.72% (inactive)
CCOc1ccc(NC(=O)c2cnc3scc(C)n3c2=O)cc1,-17.7% (inactive),3.42% (inactive),-1.16% (inactive),101% (inactive),98.9% (inactive),2.76% (inactive),8.45% (inactive)
COc1cc(NC(=O)c2ccc(S(=O)(=O)N(C)C)cc2)cc(OC)c1OC,-4.25% (inactive),-12.5% (inactive),-2.66% (inactive),92.9% (inactive),94.3% (inactive),0.985% (inactive),3.48% (inactive)
O=C(CN1C(=O)CCC1=O)Nc1nc2c(F)cc(F)cc2s1,-23% (inactive),-18.8% (inactive),-0.91% (inactive),99.4% (inactive),92.5% (inactive),1.6% (inactive),1.49% (inactive)
COc1cc2c(cc1OC)C(COc1ccc3c(C)cc(=O)oc3c1)N(C(=O)c1ccco1)CC2 (stereo unspecified),-1.62% (inactive),-3.73% (inactive),-4.63% (inactive),91.8% (inactive),87.8% (inactive),1.6% (inactive),4.74% (inactive)
CCOc1ccc(-c2nc(-c3ccccc3)no2)cc1OCC,-16.6% (inactive),-29.6% (inactive),2.12% (inactive),106% (inactive),91% (inactive),3.66% (inactive),5.86% (inactive)
CCOc1ccc(N=C2NC(=O)C(CC(=O)O)S2)cc1 (stereo unspecified),-5.86% (inactive),3% (inactive),-0.06% (inactive),104% (inactive),101% (inactive),2.49% (inactive),2.45% (inactive)
O=C(CS(=O)(=O)c1cn(Cc2cccc(F)c2)c2ccccc12)N1CCOCC1,-9.09% (inactive),-22% (inactive),-3.47% (inactive),91.1% (inactive),88.8% (inactive),2.82% (inactive),6% (inactive)
CCN(CC)S(=O)(=O)c1ccc(Cl)c(C(=O)Nc2nnc(C)s2)c1,-6.93% (inactive),1.45% (inactive),0.43% (inactive),93.1% (inactive),95.7% (inactive),-0.08% (inactive),4.33% (inactive)

SMILES,growth inhibition [1],growth inhibition [2],viability increase [3],viability [4],viability [5],inhibition [6],RAM network inhibition [7]
CCN(CCC(=O)Nc1cc(OC)cc(OC)c1)Cc1ccccc1,1.21% (inactive),-14.7% (inactive),-2.96% (inactive),84.4% (inactive),85.8% (inactive),2.68% (inactive),3.12% (inactive)
COc1cccc2sc(Nc3nnc(-c4ccccc4Cl)o3)nc12,-29.8% (inactive),-13.7% (inactive),-4.31% (inactive),15.4% (active),18.8% (active),1.1% (inactive),1.26% (inactive)
CCOC(=O)Cn1c(=O)oc2cc(S(=O)(=O)Nc3ccc(N(CC)CC)cc3C)ccc21,-11.3% (inactive),-8.05% (inactive),0.16% (inactive),85.6% (inactive),86.6% (inactive),1.81% (inactive),9.51% (inactive)
O=C(c1ccc(CS(=O)(=O)c2ccc(Br)cc2)o1)N1CCN(C2CCCCC2)CC1,0.435% (inactive),9.43% (inactive),-3.78% (inactive),112% (inactive),95.8% (inactive),1.93% (inactive),0.46% (inactive)
CCOC(=O)N1CCC(NC(=O)c2cc3ccccn3n2)CC1,1.83% (inactive),1.79% (inactive),0.34% (inactive),97.5% (inactive),101% (inactive),1.8% (inactive),0.26% (inactive)
Cc1ccc2c(c1)c(C)c(C)n2CC(O)CN1CCCCC1C (stereo unspecified),-9.72% (inactive),-9.14% (inactive),-4.02% (inactive),72.2% (inactive),79.6% (inactive),0.91% (inactive),2.28% (inactive)
Cc1cc(NC(=O)CSc2c3c(nc4ccccc24)CCC3)no1,-4.17% (inactive),5.52% (inactive),-6.01% (inactive),78.1% (inactive),74.6% (inactive),2.21% (inactive),2.01% (inactive)
Cc1c(C)n(C(=O)CSc2nncn2C)c2ccccc12,3.06% (inactive),12.8% (inactive),-2.73% (inactive),93.2% (inactive),98.1% (inactive),0.94% (inactive),3% (inactive)
Cc1ccc(S(=O)(=O)NCC(=O)N2CCCCC2)cc1,-11.1% (inactive),-11.9% (inactive),-1.13% (inactive),97.8% (inactive),102% (inactive),0.465% (inactive),1.88% (inactive)
Cc1cc2nc(SCCN3CCCC3)[nH]c2cc1C,7.63% (inactive),-8.07% (inactive),-4.4% (inactive),83.1% (inactive),89.1% (inactive),3.22% (inactive),-0.81% (inactive)
Nc1nc(SCC(=O)OCc2ccccc2)[nH]c(=O)c1NC(=O)c1ccco1,-8.4% (inactive),-11.7% (inactive),-1.48% (inactive),101% (inactive),98.7% (inactive),1.36% (inactive),-0.54% (inactive)
O=C(Nc1ccc2c(c1)OCO2)C1COc2ccccc2O1 (stereo unspecified),-13.5% (inactive),-5.98% (inactive),-3.15% (inactive),91.9% (inactive),99.8% (inactive),2.16% (inactive),3.35% (inactive)
CCCCCCNS(=O)(=O)c1nc2nc(C)cc(C)n2n1,-15.4% (inactive),-13.1% (inactive),2.63% (inactive),104% (inactive),104% (inactive),1.35% (inactive),1.21% (inactive)
COC(=O)CCC(=O)Nc1ccc(Br)cc1,8.2% (inactive),0.895% (inactive),-1.52% (inactive),101% (inactive),95.4% (inactive),1.16% (inactive),6.37% (inactive)
CCCC(=O)c1ccc(N2CCCCCC2)c(F)c1,-13.2% (inactive),-2.93% (inactive),3.64% (inactive),85.9% (inactive),87.3% (inactive),1.73% (inactive),1.5% (inactive)
O=C1C(Cl)=C(N2CCCCCC2)C(=O)N1c1ccccc1,-12.4% (inactive),-16.4% (inactive),-0.88% (inactive),91.3% (inactive),93.2% (inactive),0.8% (inactive),3.09% (inactive)
